From ChEMBL document CHEMBL4813970, “Design, synthesis and evaluation of novel dimethylamino chalcone-O-alkylamines derivatives as potential multifunctional agents against Alzheimer's disease” (Eur J Med Chem, 2021) come the findings set out here.

Bounds are passed on as bounds.

The species entered for one assay is Homo sapiens. Put plainly: Selectivity index, ratio of IC50 for recombinant human MAO-A to IC50 for recombinant human MAO-B. Summed up:
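Selectivity index taken as IC50(hMAO-A)/IC50(hMAO-B). IC50 values are mean ± SEM from three experiments.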

Assay [1] has as its target T1, Acetylcholinesterase (Rattus norvegicus, UniProt P37136).
T1 sequence (P37136 whole entry): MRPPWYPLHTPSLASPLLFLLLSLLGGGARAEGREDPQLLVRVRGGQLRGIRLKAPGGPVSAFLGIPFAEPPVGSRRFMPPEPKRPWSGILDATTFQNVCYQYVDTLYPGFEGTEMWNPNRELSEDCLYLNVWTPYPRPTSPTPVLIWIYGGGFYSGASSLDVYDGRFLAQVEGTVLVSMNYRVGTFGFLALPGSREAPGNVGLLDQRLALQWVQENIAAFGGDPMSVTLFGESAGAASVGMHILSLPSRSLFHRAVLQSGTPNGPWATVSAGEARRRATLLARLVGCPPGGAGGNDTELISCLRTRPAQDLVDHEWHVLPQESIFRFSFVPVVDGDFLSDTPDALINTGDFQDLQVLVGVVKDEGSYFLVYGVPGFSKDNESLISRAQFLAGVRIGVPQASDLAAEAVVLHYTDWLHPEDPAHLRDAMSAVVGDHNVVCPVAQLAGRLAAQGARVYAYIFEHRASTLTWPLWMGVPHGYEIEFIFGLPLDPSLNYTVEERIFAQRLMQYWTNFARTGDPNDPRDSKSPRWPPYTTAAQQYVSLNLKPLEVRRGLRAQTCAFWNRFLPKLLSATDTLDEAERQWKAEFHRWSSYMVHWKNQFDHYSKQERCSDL
Put plainly: Inhibition of rat cortex homogenate acetylcholinesterase by Ellman's method. For orientation: In Ellman's method for cholinesterases, released thiocholine reacts with DTNB.

For assay [2], the target named is T2, Amyloid-beta precursor protein (Homo sapiens, UniProt P05067). Put plainly: Disaggregation of Cu2+ induced amyloid beta (1 to 42 residues) (unknown origin) aggregation at 25 uM by thioflavin-T fluorescence method relative to control.
Assay [3] addresses Acetylcholinesterase (Electrophorus electricus, UniProt O42275). Put plainly: Inhibition of electric eel AChE using acetylthiocholine iodide as substrate by Ellman's method.
Assay [4] concerns the target T2, Amyloid-beta precursor protein. Put plainly: Disaggregation of self-induced amyloid beta (1 to 42) (unknown origin) at 25 uM measured by Thioflavin T based fluorometric assay relative to control.
The target in assay [5] is T3, Amine oxidase [flavin-containing] B (Homo sapiens, UniProt P27338).
T3 sequence (P27338 whole entry): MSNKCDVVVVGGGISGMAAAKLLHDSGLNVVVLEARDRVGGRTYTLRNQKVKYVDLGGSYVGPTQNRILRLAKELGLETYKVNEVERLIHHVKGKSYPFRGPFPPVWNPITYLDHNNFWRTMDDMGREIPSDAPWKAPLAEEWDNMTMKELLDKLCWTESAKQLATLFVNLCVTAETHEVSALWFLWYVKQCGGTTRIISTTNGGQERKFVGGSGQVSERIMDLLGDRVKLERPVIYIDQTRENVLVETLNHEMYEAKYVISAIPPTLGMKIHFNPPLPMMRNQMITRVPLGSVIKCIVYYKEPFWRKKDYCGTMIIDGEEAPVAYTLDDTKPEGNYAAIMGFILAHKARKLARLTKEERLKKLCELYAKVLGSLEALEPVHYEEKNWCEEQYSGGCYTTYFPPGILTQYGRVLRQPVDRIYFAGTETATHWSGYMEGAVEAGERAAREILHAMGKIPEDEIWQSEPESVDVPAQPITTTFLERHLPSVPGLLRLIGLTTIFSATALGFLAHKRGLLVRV
Put plainly: Inhibition of human recombinant MAO-B by multimode plate reader assay.

Assay [6] addresses T2, Amyloid-beta precursor protein. The assay is described as follows: Inhibition of Cu2+ induced amyloid beta (1 to 42 residues) (unknown origin) aggregation at 25 uM by thioflavin-T fluorescence method relative to control.
The target of assay [7] is T4, Amine oxidase [flavin-containing] A (Homo sapiens, UniProt P21397).
T4 sequence (P21397 whole entry): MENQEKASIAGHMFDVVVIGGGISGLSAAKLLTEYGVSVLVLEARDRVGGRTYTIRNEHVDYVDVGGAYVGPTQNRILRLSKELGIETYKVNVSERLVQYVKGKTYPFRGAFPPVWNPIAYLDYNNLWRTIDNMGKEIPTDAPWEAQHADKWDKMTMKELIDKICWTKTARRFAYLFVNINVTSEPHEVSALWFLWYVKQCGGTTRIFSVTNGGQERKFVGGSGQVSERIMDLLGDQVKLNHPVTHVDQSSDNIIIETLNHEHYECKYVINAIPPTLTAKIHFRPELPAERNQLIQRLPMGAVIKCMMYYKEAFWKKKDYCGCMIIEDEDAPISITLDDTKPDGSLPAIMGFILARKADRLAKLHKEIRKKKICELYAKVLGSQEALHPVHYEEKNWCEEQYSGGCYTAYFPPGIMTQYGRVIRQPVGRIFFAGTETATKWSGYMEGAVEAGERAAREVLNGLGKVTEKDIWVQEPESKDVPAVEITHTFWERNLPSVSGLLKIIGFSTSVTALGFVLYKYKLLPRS
Put plainly: Inhibition of human recombinant MAO-A by multimode plate reader assay.

The nature of assay [8]: Antioxidant activity of compound assessed as trolox equivalent antioxidant capacity by ORAC-FL assay. The assay is classed as functional.
In the next assay the target is Butyrylcholinesterase (Rattus norvegicus, UniProt Q9JKC1). The assay is described as follows: Inhibition of rat serum BuChE by Ellman's method.
Assay [9] has as its target T2, Amyloid-beta precursor protein. The assay is described as follows: Inhibition of self-induced amyloid beta (1 to 42) (unknown origin) aggregation by T-fluorescence assay relative to control. A digest of the protocol: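 IC50 by ThT fluorescence (excitation 446 nm, emission 490 nm). Computed only where inhibition of self-induced Aβ1-42 aggregation at 25 μM exceeded 90%. Triplicate; mean of three independent experiments.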

The target is the same in assay [10]. The assay is described as follows: Inhibition of self-induced amyloid beta (1 to 42) (unknown origin) aggregation at 25 uM by T-fluorescence assay relative to control. Summed up:
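Self-induced Aβ1-42 aggregation measured by ThT fluorescence, excitation 446 nm and emission 490 nm. Compound and Aβ1-42 each at 25 μM. Run in triplicate. Values are mean of three independent experiments.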

Butyrylcholinesterase, sequence (Q9JKC1 whole entry): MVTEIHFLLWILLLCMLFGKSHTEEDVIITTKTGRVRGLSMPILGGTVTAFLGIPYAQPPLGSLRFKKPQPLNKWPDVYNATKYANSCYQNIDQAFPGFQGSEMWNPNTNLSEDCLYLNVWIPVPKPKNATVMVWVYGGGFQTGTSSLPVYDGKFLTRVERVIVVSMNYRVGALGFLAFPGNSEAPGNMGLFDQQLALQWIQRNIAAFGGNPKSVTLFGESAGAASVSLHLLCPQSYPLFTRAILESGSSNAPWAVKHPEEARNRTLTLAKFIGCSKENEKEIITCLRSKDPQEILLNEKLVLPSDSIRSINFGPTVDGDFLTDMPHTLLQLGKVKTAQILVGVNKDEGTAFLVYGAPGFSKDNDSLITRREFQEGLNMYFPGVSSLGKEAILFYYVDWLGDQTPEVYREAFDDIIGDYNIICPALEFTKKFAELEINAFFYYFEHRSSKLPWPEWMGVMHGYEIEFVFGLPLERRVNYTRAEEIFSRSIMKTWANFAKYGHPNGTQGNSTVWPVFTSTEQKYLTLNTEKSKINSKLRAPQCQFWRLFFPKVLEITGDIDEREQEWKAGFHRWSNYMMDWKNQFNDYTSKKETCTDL
T2 sequence (P05067 whole entry, the tested form may be a part): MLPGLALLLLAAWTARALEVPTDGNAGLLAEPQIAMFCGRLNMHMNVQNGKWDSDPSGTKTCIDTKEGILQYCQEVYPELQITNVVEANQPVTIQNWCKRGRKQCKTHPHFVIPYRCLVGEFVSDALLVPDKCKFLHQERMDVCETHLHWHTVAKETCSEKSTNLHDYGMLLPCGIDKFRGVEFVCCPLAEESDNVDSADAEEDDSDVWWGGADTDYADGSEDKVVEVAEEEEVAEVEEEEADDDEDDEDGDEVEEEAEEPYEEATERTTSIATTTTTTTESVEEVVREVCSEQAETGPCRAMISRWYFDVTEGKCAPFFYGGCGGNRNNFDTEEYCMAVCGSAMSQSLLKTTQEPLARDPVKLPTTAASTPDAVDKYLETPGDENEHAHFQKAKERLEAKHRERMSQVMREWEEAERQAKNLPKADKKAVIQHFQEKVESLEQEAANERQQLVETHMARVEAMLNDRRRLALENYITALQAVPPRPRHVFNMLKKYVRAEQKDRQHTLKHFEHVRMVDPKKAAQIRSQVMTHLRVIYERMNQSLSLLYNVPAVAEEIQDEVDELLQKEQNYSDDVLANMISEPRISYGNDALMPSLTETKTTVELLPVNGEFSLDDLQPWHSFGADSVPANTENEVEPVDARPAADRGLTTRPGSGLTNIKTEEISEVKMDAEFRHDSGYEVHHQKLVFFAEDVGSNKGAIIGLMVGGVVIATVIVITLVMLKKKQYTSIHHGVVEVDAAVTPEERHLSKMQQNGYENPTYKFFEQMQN
Acetylcholinesterase (Electrophorus electricus, UniProt O42275), sequence (O42275 whole entry): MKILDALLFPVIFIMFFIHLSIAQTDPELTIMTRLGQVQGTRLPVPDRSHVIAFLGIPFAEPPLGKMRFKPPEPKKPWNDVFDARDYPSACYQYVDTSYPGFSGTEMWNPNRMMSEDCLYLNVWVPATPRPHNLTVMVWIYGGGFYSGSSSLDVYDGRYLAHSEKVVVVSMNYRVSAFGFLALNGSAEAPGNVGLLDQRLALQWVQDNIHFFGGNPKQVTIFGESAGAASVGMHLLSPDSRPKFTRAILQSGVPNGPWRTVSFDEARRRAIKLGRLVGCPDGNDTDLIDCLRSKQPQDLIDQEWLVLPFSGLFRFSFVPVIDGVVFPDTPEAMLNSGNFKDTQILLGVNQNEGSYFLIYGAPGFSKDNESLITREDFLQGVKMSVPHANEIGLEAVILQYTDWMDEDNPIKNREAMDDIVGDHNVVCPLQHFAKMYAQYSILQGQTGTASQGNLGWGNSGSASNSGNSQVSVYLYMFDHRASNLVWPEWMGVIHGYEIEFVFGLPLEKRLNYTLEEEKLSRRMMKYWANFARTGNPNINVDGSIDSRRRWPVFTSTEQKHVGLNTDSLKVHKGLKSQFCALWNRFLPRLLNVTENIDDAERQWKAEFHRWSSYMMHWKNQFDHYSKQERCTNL

Take `CCN(CCCCOc1ccc(C(=O)/C=C/c2ccc(N(C)C)cc2)c(O)c1)Cc1ccc(N(C)C)cc1`: in the assay filed under Homo sapiens, the Selectivity Index is 7.2. In addition, the IC50 worked out at 1.35 µM against Acetylcholinesterase [1]; 1.96 µM on Acetylcholinesterase [3]; 2.4 µM in assay [5]; 17.2 µM in assay [7]; 68.9 µM on Butyrylcholinesterase; 2.1 µM in assay [9] (read-out: IC50). In addition, the Activity was determined as 78.8% in [2], 91.6% in [4] and 1.5 in assay [8]. In [6], this compound yielded an inhibition of 91.7%.

`CCN(CCCCCCOc1ccc(C(=O)/C=C/c2ccc(N(C)C)cc2)c(O)c1)Cc1ccccc1N(C)C`: the Selectivity Index in the assay filed under Homo sapiens stood at 18. For the same compound, the IC50 against Acetylcholinesterase [1] was determined as 0.31 µM; against Acetylcholinesterase [3] it was 2.44 µM; in assay [5] it was 2.1 µM; in [7], 37.8 µM; against Butyrylcholinesterase, 422 µM; in assay [9] (read-out: IC50) it was 1.03 µM. For the same compound, the Activity came to 83.4% in assay [2], 87.9% in assay [4] and 2 in assay [8]. Further, in assay [6], the inhibition is 96.5%.

For `CCN(CCCOc1ccc(C(=O)/C=C/c2ccc(N(C)C)cc2)c(O)c1)Cc1ccc(N(C)C)cc1`, the Selectivity Index in the assay filed under Homo sapiens was 4.2. For the same compound, the IC50 is 2.47 µM on Acetylcholinesterase [1]; 6.21 µM against Acetylcholinesterase [3]; 13.7 µM in assay [5]; 57.5 µM in assay [7]; above 500 µM at Butyrylcholinesterase; 1.32 µM in assay [9] (read-out: IC50). Moreover, the Activity in assay [2] amounted to 77.6%; in assay [4], 73.7%; in assay [8], 1.3. In assay [6], this compound gave an inhibition of 95%.

Consider `CCN(CCCCCCOc1ccc(C(=O)/C=C/c2ccc(N(C)C)cc2)c(O)c1)Cc1ccccc1OC`, for which the Selectivity Index in the assay listed under Homo sapiens came out at 77.6. Further, the IC50 is 0.56 µM on Acetylcholinesterase [1]; 5.17 µM on Acetylcholinesterase [3]; 0.7 µM in [5]; 54.3 µM in [7]; above 500 µM against Butyrylcholinesterase; 1.49 µM in [9] (read-out: IC50). Moreover, the values for the Activity in assay [2], in [4] and in assay [8] were 85.6%, 92.6% and 1.4, respectively. In addition, the inhibition in [6] is 93.2%.

Regarding `CCN(CCCOc1ccc(C(=O)/C=C/c2ccc(N(C)C)cc2)c(O)c1)Cc1ccccc1N(C)C`, the Selectivity Index in the assay filed under Homo sapiens was 7.4. Also, the IC50 against Acetylcholinesterase [1] came out at 0.21 µM; at Acetylcholinesterase [3] it was 1.59 µM; in assay [5], 3.2 µM; in [7], 23.6 µM; against Butyrylcholinesterase it was 339 µM; in [9] (read-out: IC50) it was 1.27 µM. The figures for the Activity in assay [2], in assay [4] and in assay [8] were 89.5%, 96.6% and 2.1, respectively. In assay [6], this compound returned an inhibition of 94.8%.

As for `CCN(CCCOc1ccc(C(=O)/C=C/c2ccc(N(C)C)cc2)c(O)c1)Cc1ccccc1`, the Selectivity Index in the assay listed under Homo sapiens came out at 6.3. Further, the IC50 against Acetylcholinesterase [1] was 1.44 µM; against Acetylcholinesterase [3] it was 5.06 µM; in assay [5], 13.1 µM; in [7], 82.6 µM; at Butyrylcholinesterase it was above 500 µM; in [9] (read-out: IC50), 1.68 µM. For the same compound, the Activity in assay [2] stood at 73.8%; in assay [4] it was 97.5%; in assay [8] it was 1.6. The compound further had an inhibition in assay [6] of 91.9%.

Take `CCN(CCCCCCOc1ccc(C(=O)/C=C/c2ccc(N(C)C)cc2)c(O)c1)Cc1ccc(N(C)C)cc1`: the Selectivity Index in the assay filed under Homo sapiens amounted to 23.3. In addition, the IC50 on Acetylcholinesterase [1] is 1.37 µM; against Acetylcholinesterase [3], 7.95 µM; in [5] it was 2.3 µM; in assay [7], 53.6 µM; on Butyrylcholinesterase, above 500 µM; in [9] (read-out: IC50), 1.38 µM. Further, the Activity in assay [2] was determined as 84.4%; in assay [4], 95%; in assay [8], 1.4. In addition, the inhibition in assay [6] was determined as 95.6%.

Turning to `CCN(CCCCOc1ccc(/C=C/C(=O)c2ccc(N(C)C)cc2O)cc1)Cc1ccccc1N(C)C`, the Selectivity Index in the assay listed under Homo sapiens was 2.9. For the same compound, the IC50 against Acetylcholinesterase [3] is 3.02 µM; in [5], 4.3 µM; in assay [7] it was 12.3 µM; at Butyrylcholinesterase, above 500 µM. In assay [10], this compound gave an inhibition of 75.8%. Besides, in assay [8], the Activity was found to be 1.5.

On to `COc1cc2c(cc1OC)C(=O)C(CC1CCN(Cc3ccccc3)CC1)C2` (centres undefined) [DONEPEZIL], for which the concentration for half-maximal inhibition (IC50) entry in assay [9] is on record as “Not Active”.

`CCN(CCCCOc1ccc(C(=O)/C=C/c2ccc(N(C)C)cc2)c(O)c1)Cc1ccccc1`: the Selectivity Index in the assay listed under Homo sapiens turned out to be 8.7. Also, the IC50 against Acetylcholinesterase [1] was 1.39 µM; at Acetylcholinesterase [3] it was 4.3 µM; in assay [5] it was 8.9 µM; in [7], 77.3 µM; against Butyrylcholinesterase, 202 µM; in assay [9] (read-out: IC50) it was 3.78 µM. Moreover, the Activity in assay [2] was 82.1%; in assay [4] it was 97.2%; in assay [8], 1.5. The compound further displayed an inhibition in assay [6] of 93.9%.

On to `CCN(CCCOc1ccc(C(=O)/C=C/c2ccc(N(C)C)cc2)c(O)c1)Cc1ccccc1OC`, for which, in the assay listed under Homo sapiens, the Selectivity Index turned out to be 2.4. The IC50 is 0.63 µM against Acetylcholinesterase [1]; 5.3 µM against Acetylcholinesterase [3]; 10.8 µM in [5]; 26.3 µM in assay [7]; above 500 µM against Butyrylcholinesterase; 3.56 µM in [9] (read-out: IC50). The Activity in [2] was 74.8%; in assay [4] it was 98.1%; in assay [8], 1.5. Further, in assay [6], the inhibition worked out at 95.2%.

As for `CCN(CCCCOc1ccc(C(=O)/C=C/c2ccc(N(C)C)cc2)c(O)c1)Cc1ccccc1OC`, the Selectivity Index in the assay filed under Homo sapiens is 25. Moreover, the half-inhibitory concentration (IC50) on Acetylcholinesterase [1] was 0.65 µM; against Acetylcholinesterase [3] it was 4.12 µM; in assay [5], 1.1 µM; in [7] it was 27.5 µM; against Butyrylcholinesterase, above 500 µM; in assay [9] (read-out: IC50) it was 1.48 µM. For the same compound, the values for the Activity in [2], in [4] and in [8] were 73%, 99.7% and 1.4, respectively. The inhibition in [6] stood at 91.9%.

As to `CCN(CCCCCCOc1ccc(C(=O)/C=C/c2ccc(N(C)C)cc2)c(O)c1)Cc1ccccc1`, in the assay listed under Homo sapiens, the Selectivity Index was found to be 15. Moreover, the 50% inhibitory concentration (IC50) on Acetylcholinesterase [1] is 4 µM; against Acetylcholinesterase [3], 3.59 µM; in [5], 2.1 µM; in assay [7], 31.6 µM; at Butyrylcholinesterase it was above 500 µM; in [9] (read-out: IC50), 3.17 µM. In addition, the Activity in assay [2] was 88.3%; in assay [4], 84.4%; in assay [8], 1.4. Further, in assay [6], the inhibition amounted to 91%.

As usually defined, the IC50 is the concentration needed to halve the response being measured. In general, inhibition refers to the drop in the measured response relative to a control, in per cent. Read a low inhibition as a weak effect.
